Assay results from ChEMBL document CHEMBL4680114, “Optimization of Potent and Selective Ataxia Telangiectasia-Mutated Inhibitors Suitable for a Proof-of-Concept Study in Huntington's Disease Models” (J Med Chem, 2019).
≈ marks a conversion by molar mass, not a printed value.

Columns and labels:
[1] = Distribution coefficient, logD of compound at pH 7.4; assay type: physicochemical; settings: octanol/water
[2] = Kinetic solubility in pH 7.4 PBS buffer by LC-UV assay; assay type: physicochemical; settings: read-out: Kinetic_solubility
Summary of the method: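 Compound from a 10 mM DMSO stock diluted to a nominal 200 µM in 0.1 M potassium phosphate/0.8% NaCl pH 7.4 (2% DMSO final), n=2. Shaken 2 h at room temperature, then filtered. Filtrate quantified by LC-UV against 200 µM and 10 µM DMSO standards, with MS peak confirmation.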

[3] = AUC/dose in C57BL/6J mouse plasma at 3 mg/kg, iv administered as single dose by LC-MS/MS analysis; assay type: ADME, organism-based; settings: in vivo
Summary of the method: (§1)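 Male C57BL/6 mice, single intravenous dose as solution in 10:50:40 DMSO:PEG400:H2O (5 mL/kg). Plasma by cardiac puncture and brain collected at set times, n=3 per time point. LC-MS/MS quantitation with diclofenac IS. Composite non-compartmental parameters from mean concentrations; C0 back-extrapolated from first two points; kel from at least last three concentrations; AUC dose-normalized.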

[4] = AUC/dose in C57BL/6J mouse brain at 3 mg/kg, iv administered as single dose by LC-MS/MS analysis; assay type: ADME, organism-based; settings: in vivo; summary of the method: as §1
[5] = Volume of distribution at steady state in C57BL/6J mouse at 3 mg/kg, iv administered as single dose by LC-MS/MS analysis; assay type: ADME, organism-based; settings: in vivo, read-out: Vdss
Summary of the method: (§2)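 Male mice given a single iv dose of 3 mg/kg in 10:50:40 DMSO:PEG400:H2O (5 mL/kg). Plasma (cardiac puncture) and brain collected, n=3 per time point, and measured by LC-MS/MS. Non-compartmental parameters from mean concentrations, with C0 back-extrapolated; AUC by linear trapezoidal method, dose-normalised.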

[6] = Ratio of AUC/dose in brain to plasma of C57BL/6J mouse at 3 mg/kg, iv administered as single dose by LC-MS/MS analysis; assay type: ADME, organism-based; settings: brain and plasma, read-out: BPR; summary of the method: as §2
[7] = Unbound brain-to-plasma concentration ratio in C57BL/6J mouse at 3 mg/kg, iv administered as single dose by LC-MS/MS analysis; assay type: ADME, organism-based; settings: brain and plasma, read-out: K(p,uu,brain)

solubility kinetic [2] [µg/mL]	Compound	also measured
46 (≈ 84 µM)	C[C@@H]1CN(CC(=O)Nc2ccc3c(c2)Cc2cccc(-c4cc(=O)cc(N5CCOCC5)o4)c2S3)C[C@H](C)O1	logD [1]: 4.5
89 (≈ 187 µM)	CCN1CC(Oc2ccc3c(c2)Cc2cccc(-c4cc(=O)cc(N5CCOCC5)o4)c2S3)C1	
56 (≈ 108 µM)	C[C@@H](CN1CCOCC1)Oc1ccc2c(c1)Cc1cccc(-c3cc(=O)cc(N4CCOCC4)o3)c1S2	
49 (≈ 94.1 µM)	C[C@H](CN1CCOCC1)Oc1ccc2c(c1)Cc1cccc(-c3cc(=O)cc(N4CCOCC4)o3)c1S2	
22 (≈ 47.3 µM)	COC[C@@H](C)Oc1ccc2c(c1)Cc1cccc(-c3cc(=O)cc(N4CCOCC4)o3)c1S2	AUC/dose [3]: 1600 nM·kg·h/mg; AUC/dose [4]: 680 nM·kg·h/mg; Vd [5]: 1.9 L/kg; Kp [6]: 0.4; Kp uu [7]: 0.14
27 (≈ 49.2 µM)	C[C@@H]1CN(C[C@H](C)Oc2ccc3c(c2)Cc2cccc(-c4cc(=O)cc(N5CCOCC5)o4)c2S3)C[C@H](C)O1	
26 (≈ 47.6 µM)	C[C@@H](CN1CCOC2(CC2)C1)Oc1ccc2c(c1)Cc1cccc(-c3cc(=O)cc(N4CCOCC4)o3)c1S2	
24 (≈ 43.7 µM)	C[C@@H]1CN([C@H](C)COc2ccc3c(c2)Cc2cccc(-c4cc(=O)cc(N5CCOCC5)o4)c2S3)C[C@H](C)O1	
21 (≈ 38.4 µM)	C[C@@H](CN1CCCC12COC2)Oc1ccc2c(c1)Cc1cccc(-c3cc(=O)cc(N4CCOCC4)o3)c1S2	
42.5 (≈ 79.5 µM)	C[C@@H]1CN(CCOc2ccc3c(c2)Cc2cccc(-c4cc(=O)cc(N5CCOCC5)o4)c2S3)C[C@H](C)O1	
12 (≈ 23.4 µM)	O=c1cc(-c2cccc3c2Sc2ccc(OC4CN(CC(F)F)C4)cc2C3)oc(N2CCOCC2)c1	
30 (≈ 54.7 µM)	C[C@H](CN1C[C@@H](C)O[C@@H](C)C1)Oc1ccc2c(c1)Cc1cccc(-c3cc(=O)cc(N4CCOCC4)o3)c1S2	AUC/dose [3]: 1100 nM·kg·h/mg; AUC/dose [4]: 110 nM·kg·h/mg; Vd [5]: 2.3 L/kg; Kp [6]: 0.1; Kp uu [7]: 0.03
89 (≈ 167 µM)	C[C@@H](CN1C[C@H]2C[C@@H]1CO2)Oc1ccc2c(c1)Cc1cccc(-c3cc(=O)cc(N4CCOCC4)o3)c1S2	

The remaining lines, values behind:

Compound	solubility kinetic [2] [µg/mL]	also measured
CC(=O)N(C)c1ccc2c(c1)Cc1cccc(-c3cc(=O)cc(N4CCOCC4)o3)c1S2	77 (≈ 172 µM)	
O=c1cc(-c2cccc3c2Sc2ccc(OC4CCOCC4)cc2C3)oc(N2CCOCC2)c1	10 (≈ 20.9 µM)	
O=c1cc(-c2cccc3c2Sc2ccc(OCCN4CCC(F)(F)C4)cc2C3)oc(N2CCOCC2)c1	3 (≈ 5.7 µM)	
C[C@@H](CN1CCOCC12COC2)Oc1ccc2c(c1)Cc1cccc(-c3cc(=O)cc(N4CCOCC4)o3)c1S2	29 (≈ 51.5 µM)	
O=c1cc(-c2cccc3c2Sc2ccc(OCCN4CCCC45CCOC5)cc2C3)oc(N2CCOCC2)c1 (stereo not given)	47 (≈ 86 µM)	
O=c1cc(-c2cccc3c2Sc2ccc(OC4COC4)cc2C3)oc(N2CCOCC2)c1	25 (≈ 55.6 µM)	AUC/dose [3]: 1900 nM·kg·h/mg; AUC/dose [4]: 450 nM·kg·h/mg; Vd [5]: 1.6 L/kg; Kp [6]: 0.2; Kp uu [7]: 0.07
CO[C@@H](C)COc1ccc2c(c1)Cc1cccc(-c3cc(=O)cc(N4CCOCC4)o3)c1S2	14 (≈ 30.1 µM)	
C[C@H](O)COc1ccc2c(c1)Cc1cccc(-c3cc(=O)cc(N4CCOCC4)o3)c1S2	30 (≈ 66.4 µM)	
CC1(CNc2ccc3c(c2)Cc2cccc(-c4cc(=O)cc(N5CCOCC5)o4)c2S3)COC1	14 (≈ 29.4 µM)	
CN1CCN(CCOc2ccc3c(c2)Cc2cccc(-c4cc(=O)cc(N5CCOCC5)o4)c2S3)CC1	92 (≈ 177 µM)	
O=c1cc(-c2cccc3c2Sc2ccc(OCC4CCOCC4)cc2C3)oc(N2CCOCC2)c1	< 2	
COC[C@H]1c2cc(OC)ccc2Sc2c(-c3cc(=O)cc(N4CCOCC4)o3)cccc21	67 (≈ 148 µM)	AUC/dose [3]: 960 nM·kg·h/mg; AUC/dose [4]: 430 nM·kg·h/mg; Vd [5]: 3 L/kg; Kp [6]: 0.4; Kp uu [7]: 0.18
O=c1cc(-c2cccc3c2Sc2ccc(O[C@@H]4CCN(CC(F)F)C4)cc2C3)oc(N2CCOCC2)c1	7 (≈ 13.3 µM)	AUC/dose [3]: 1600 nM·kg·h/mg; AUC/dose [4]: 380 nM·kg·h/mg; Vd [5]: 2.6 L/kg; Kp [6]: 0.2; Kp uu [7]: 0.05
O=c1cc(-c2cccc3c2Sc2ccc(OCCN4CCC(F)(F)CC4)cc2C3)oc(N2CCOCC2)c1	3 (≈ 5.55 µM)	
COc1ccc2c(c1)C1(CCOCC1)c1cccc(-c3cc(=O)cc(N4CCOCC4)o3)c1S2	33 (≈ 69.1 µM)	AUC/dose [3]: 1500 nM·kg·h/mg; AUC/dose [4]: 700 nM·kg·h/mg; Vd [5]: 3 L/kg; Kp [6]: 0.5; Kp uu [7]: 0.12
C[C@@H](COc1ccc2c(c1)Cc1cccc(-c3cc(=O)cc(N4CCOCC4)o3)c1S2)N1CCOCC1	9 (≈ 17.3 µM)	
O=c1cc(-c2cccc3c2Sc2ccc(OCCN4CC(F)C4)cc2C3)oc(N2CCOCC2)c1	46 (≈ 93 µM)	
CN1CC[C@@H](Oc2ccc3c(c2)Cc2cccc(-c4cc(=O)cc(N5CCOCC5)o4)c2S3)C1	84 (≈ 176 µM)	
CC(=O)Nc1ccc2c(c1)Cc1cccc(-c3cc(=O)cc(N4CCOCC4)o3)c1S2	34 (≈ 78.2 µM)	
CC(C)(O)C1CCN(CCOc2ccc3c(c2)Cc2cccc(-c4cc(=O)cc(N5CCOCC5)o4)c2S3)CC1	101 (≈ 179 µM)	AUC/dose [3]: 950 nM·kg·h/mg; AUC/dose [4]: 120 nM·kg·h/mg; Vd [5]: 4.2 L/kg; Kp [6]: 0.1; Kp uu [7]: 0.05
O=C(CN1CCCC1)Nc1ccc2c(c1)Cc1cccc(-c3cc(=O)cc(N4CCOCC4)o3)c1S2	81 (≈ 161 µM)	
O=C(Nc1ccc2c(c1)Cc1cccc(-c3cc(=O)cc(N4CCOCC4)o3)c1S2)C1CC1	5 (≈ 10.9 µM)	
COC[C@@H]1c2cc(OC)ccc2Sc2c(-c3cc(=O)cc(N4CCOCC4)o3)cccc21	64 (≈ 142 µM)	
C[C@H](COc1ccc2c(c1)Cc1cccc(-c3cc(=O)cc(N4CCOCC4)o3)c1S2)N1CCOCC1	13 (≈ 25 µM)	
COc1ccc2c(c1)C(C)(C)c1cccc(-c3cc(=O)cc(N4CCOCC4)o3)c1S2	5 (≈ 11.5 µM)	
O=c1cc(-c2cccc3c2Sc2ccc(OCCN4C[C@H]5C[C@@H]4CO5)cc2C3)oc(N2CCOCC2)c1 (relative stereo)	82 (≈ 158 µM)	
